Most compounds without a hit are left out; they make up all but 4.7% or so of the library.
RGS4 inh: human RGS4 inhibition; P49798; 0.45% of 310,000 active; B-score at 10 µM; HEK293 M3R/RGS4 inducible, Fluo-4 calcium flux; hits give high values; triggered by carbachol at its EC20;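 active = B-score, a plate-corrected calcium signal, over three deviations above library mean, with baseline fluorescence within five deviations of library mean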;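 note: RGS4 expression induced by doxycycline in cells with stable M3 receptor; B-score is computed from the integrated fluorescence ratio over baseline after carbachol; higher B-score means a larger calcium signal and so more RGS4 inhibition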
Target sequence (P49798 whole entry, looked up): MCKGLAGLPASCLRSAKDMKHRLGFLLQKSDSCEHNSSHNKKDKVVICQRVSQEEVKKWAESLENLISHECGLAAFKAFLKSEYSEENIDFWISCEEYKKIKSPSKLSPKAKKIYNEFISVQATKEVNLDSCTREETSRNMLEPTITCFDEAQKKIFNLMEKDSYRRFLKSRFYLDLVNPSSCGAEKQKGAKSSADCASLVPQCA
Cl transport mod: modulators of human KCC2 chloride dependent transport; KCC2 cells, thallium flux FluoZin-2 fluorescence; B-score of Tl+ flux slope (higher = more flux/activation; lower = inhibition) at 10 µM; 2.2% of 190,000 active; AID 1456;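 active = thallium flux slope and its plate-corrected score both differing from the plate sample mean at a set confidence after two filtering rounds, in either direction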;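 note: slope of fluorescence scaled to starting intensity during 10 to 20 s after thallium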
MrgX1 PAM: allosterically activates human MrgX1 receptor signaling | Q96LB2 | MrgX1-HEK293, Fluo-4 calcium flux, FDSS; hits give high values | B-score at 10 µM | 0.63% of 310,000 active;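 active = plate-corrected calcium response at least 3 library SD above typical, normal starting fluorescence, not activating the receptor alone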;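 note: compound read alongside a low EC10 to EC30 dose of BAM8-22 agonist; peak minus trough fluorescence over baseline measured at the second addition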
Target sequence (Q96LB2 whole entry, looked up): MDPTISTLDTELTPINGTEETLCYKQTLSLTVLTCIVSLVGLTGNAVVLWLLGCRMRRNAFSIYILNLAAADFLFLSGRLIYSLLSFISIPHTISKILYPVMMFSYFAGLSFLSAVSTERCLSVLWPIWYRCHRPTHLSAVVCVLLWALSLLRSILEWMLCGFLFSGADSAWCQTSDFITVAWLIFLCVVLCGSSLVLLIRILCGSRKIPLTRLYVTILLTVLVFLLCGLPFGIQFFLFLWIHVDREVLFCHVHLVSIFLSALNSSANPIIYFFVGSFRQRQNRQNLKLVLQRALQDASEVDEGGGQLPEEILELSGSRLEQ
MrgX1 antagonist: blocks BAM8-22 activation of human MrgX1 receptor. MRGX1-HEK293 calcium flux, Fluo-4, BAM8-22 antagonism; hits give low values. B-score at 10 µM. 1.3% of 310,000 active;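 active = calcium-response B-score plate-corrected more than 3 library SD below zero, starting fluorescence within 5 deviations, no agonist response on first addition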;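 note: peak minus trough fluorescence over baseline after final BAM8-22 challenge near maximal dose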
RGS4 act: potentiators or activators of RGS4; HEK293 M3R/inducible RGS4, carbachol calcium flux Fluo4; hits give low values; 0.92% of 310,000 active; AID 463111; B-score at 10 µM;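 active = B-score of the integrated calcium signal more than 4 SD below the library mean, with starting fluorescence not abnormally high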;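 note: negative B-score means reduced calcium response which marks RGS4 activation or potentiation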
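System – HEK293 FlpIn-TREx cells, stable M3R, doxycycline-inducible RGS4 · Reagent – ECmax carbachol challenge · Times – compound preincubation 20 min at room temperature before agonist · Technique – Fluo4 fluorescence kinetic imaging of calcium · Measure – B score of integrated Fluo4 ratio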
MrgX1 agonist: activates human MrgX1 receptor signaling; Q96LB2; MrgX1-HEK293 cells, Fluo-4 calcium fluorescence, agonist mode; hits give high values; B-score at 10 µM; 0.44% of 310,000 active; AID 588627;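 active = calcium response B-score plate-corrected fluorescence ratio at least 3 library SD, with starting fluorescence B-score inside 5 SD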
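Material: MrgX1-expressing HEK293 cells / Dosing: compound as first of three additions / Incubation: overnight seeding, then 1 h dark dye loading / Signal: Fluo-4 NW calcium fluorescence / Evaluation: B-scored fluorescence response ratio / Benchmarks: positive and negative control wells on each plate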
Of the large screens only hits and unclear results are named; the others gave an inactive call.

Cc1cc2nc(-c3ccc(SCc4ccc(C#N)cc4)nc3)[nH]c2cc1C	MrgX1 antagonist -6.1
COc1ccc(OC)c(/C=C2\Oc3cc(OCC(=O)N4CCC[C@H]4C(=O)O)ccc3C2=O)c1	MrgX1 agonist 31 (no result: Cl transport mod)
Cc1ccc(/C=C2\SC(=S)N(CCCC(=O)Nc3ccccc3C(=O)O)C2=O)cc1	MrgX1 antagonist -5.4 (no result: Cl transport mod)
COCCN=c1scc(-c2ccc3c(c2)NC(=O)CO3)n1/N=C(\C)c1ccc(O)cc1	MrgX1 antagonist -5.4
O=C(/C(=C/c1ccccc1)n1cncn1)c1ccc(Cl)cc1Cl	MrgX1 agonist 27
COc1ccccc1OCCCCN1CCN(C(c2ccccc2)c2ccccc2)CC1	RGS4 act -8.11
CCN1CCN(c2ccc(S(=O)(=O)N3CCOCC3)cc2NC(=O)COc2ccc(F)cc2Cl)CC1	none (no result: Cl transport mod)
Cc1ccc(C2=Nc3ccccc3N(C(=O)c3ccccc3)C(C)C2)cc1 (centres undefined)	MrgX1 antagonist -8.87
CC1CCN(CCCCOc2ccc(C(=O)c3ccccc3)cc2)CC1	RGS4 act -9.56
CN1C(=O)/C(=C/c2ccccc2OCc2cccc(F)c2)N(C)C1=S	RGS4 act -9.94
COCCn1c(SCC(=O)N(C(C)C)C(C)C)nnc1-c1cc2ccccc2cc1O	MrgX1 PAM 6.6 (no result: Cl transport mod)
Cc1ccc(C)c2[nH]c(=O)c(CCNC(=O)CCc3ccccc3)cc12	none (no result: Cl transport mod)
COc1cccc(NC(=O)CCC2CCN(Cc3nccs3)CC2)c1	none (no result: Cl transport mod)
CCOC(=O)C1CCCCN1Cc1ccc(-c2ccccc2)cc1 (centres undefined)	none (no result: Cl transport mod)
CC(C)C(NC(=O)C(C)N1C(=O)c2ccccc2C1=O)c1ccccc1 (centres undefined)	none (no result: Cl transport mod)
CCCCNC(=O)COC(=O)c1ccc(C)c(NC(=O)c2ccco2)c1	none
O=C(N/N=C/c1c[nH]c2ccccc12)c1cc(-c2ccc(-c3ccccc3)cc2)n[nH]1	none
Cc1ccc(NC(=O)COc2coc(CN3CCc4ccccc43)cc2=O)cc1Cl	none (no result: Cl transport mod)
Cc1sc(NC(=O)c2ccco2)c(C(c2cccnc2)N2CCC(C)CC2)c1C (centres undefined)	RGS4 act -7.9 (no result: Cl transport mod)
COc1ccc(OC)c(S(=O)(=O)N2CCC3(CC2)OCCN3S(=O)(=O)c2cccs2)c1	RGS4 act -7.5 (no result: Cl transport mod)
Cc1ccc(SCCC(=O)OCC(=O)NCC2CCCCC2)cc1	none
Cc1nn(-c2ccccc2)c(Cl)c1/C=N/NC(=O)OC(C)(C)C	RGS4 act -8
O=S(=O)(NC1CC1)c1ccc(S(=O)(=O)N(Cc2ccccn2)C2CC2)cc1	none
Cc1nn(-c2ccccc2)c(C)c1/C=N/NC(=O)c1cccs1	MrgX1 antagonist -7.1
Oc1cccc2ccc(Nc3ccccn3)nc12	MrgX1 antagonist -7.45
CC(C)C(=O)Nc1ccc(Oc2ccc3c(c2)C(=O)NC3=O)cc1	none (no result: Cl transport mod)
CCc1oc(C(=O)OC)cc1CSC(=N)N	MrgX1 agonist 43
Cc1ccc(SCC(=O)OCC(=O)NC2(C#N)CCCCC2)cc1	none (no result: Cl transport mod)
Cc1c(N2C(=O)CSC2c2ccc([N+](=O)[O-])cc2)c(=O)n(-c2ccccc2)n1C (centres undefined)	none
CC(=O)Nc1ccc(S(=O)(=O)N2CCC(C(N)=O)(N3CCCCC3)CC2)cc1	none (no result: Cl transport mod)
Cc1ccc2c(c1)C(O)(c1c(C)[nH]c3ccccc13)C(=O)N2 (centres undefined)	RGS4 inh 6.31 (no result: Cl transport mod)
O=C1CSC(c2ccccc2)N1c1ccc([N+](=O)[O-])cc1 (centres undefined)	RGS4 act -7 (no result: Cl transport mod)
Cc1nc2ccccc2c(=O)n1CCN1CCOCC1	RGS4 act -7.37 (no result: Cl transport mod)
Cc1[nH]c2ccc(C(=O)NCCCN3CCN(C)CC3)cc2c1C	none (no result: Cl transport mod)
CCNc1c2c3c(cccc3n(C)c1=O)C(=O)c1ccccc1-2	none
Cc1ccc(-c2cn3nc(-c4ccccc4)c(-c4ccccc4)nc3n2)cc1	RGS4 act -7
O=C(CSc1nnc(NC2CCCCC2)s1)Nc1ccc2c(c1)C(=O)c1ccccc1C2=O	none
CN1CC=C2C(C#N)=C(N)C(C#N)(C#N)C(c3cccc(Cl)c3Cl)C2C1 (centres undefined)	MrgX1 antagonist -5.5
CCc1cc2c3c(c(=O)oc2cc1O)CCCC3	MrgX1 antagonist -5.55
CC1(C)CC(=O)C(C(C2=C(O)CC(C)(C)CC2=O)c2cccc(O)c2)C(=O)C1 (centres undefined)	none (no result: RGS4 inh, RGS4 act)
CCCCNC(=S)N(CCCO)Cc1cc2cc3c(cc2[nH]c1=O)OCCO3	none (no result: Cl transport mod)
CS(=O)(=O)C1=NSC2=NC(=O)/C(=C\c3ccc(OC(=O)c4ccco4)cc3)C(=N)N21	MrgX1 PAM 25 (no result: Cl transport mod)
NC(=O)C(CC(=O)O)NC(=O)[C@@H]1CCOc2c(I)cc([N+](=O)[O-])cc2C(=O)N[C@@H](CCC(=O)O)C(=O)N[C@@H](CO)C(=O)N1 (some centres undefined)	MrgX1 antagonist -6.08 (no result: RGS4 inh, RGS4 act)
C=CCn1c(SCN2C(=O)c3ccccc3C2=O)nc2ccc(Cl)cc2c1=O	Cl transport mod 41.7
O=C1C=C(N2CCCCCC2)C(=O)N1c1ccc(Cl)cc1	RGS4 act -7 (no result: Cl transport mod)
CC(C)c1ccccc1NC(=O)COC(=O)c1c2c(nc3ccccc13)CCN(Cc1ccccc1)C2	RGS4 act -8.1
CN1C2CCC1/C(=C\c1ccc(F)cc1)C(=O)/C2=C/c1ccc(F)cc1	MrgX1 PAM 7.03
CC(C)(C)C(=O)N1CCN(c2nc3ccccc3s2)CC1	none (no result: Cl transport mod)
N/C(=N\OC(=O)c1cccnc1)c1ccccc1Cl	none
CC(C)(C)c1cc(O)c(C(C)(C)C)cc1O	RGS4 act -8.5, MrgX1 agonist 41 (no result: Cl transport mod)
CCOc1cc(/C=C2\C(=N)N3N=CSC3=NC2=O)ccc1OS(=O)(=O)c1ccccc1	MrgX1 agonist 57 (no result: Cl transport mod)
COc1ccc(OC)c(Nc2cc(C(=O)NCCCN3CCOCC3)c3ccccc3n2)c1	MrgX1 antagonist -5.7 (no result: Cl transport mod)
COc1cccc(NC2=C(NCCO)C(=O)c3ccccc3C2=O)c1	none (no result: Cl transport mod)
O=[N+]([O-])c1cc(C(F)(F)F)ccc1NCCc1c[nH]c2ccccc12	none
Cc1nn(-c2ccccc2)c(C)c1/C=N/NC(=O)c1cc(-c2ccc(Cl)s2)[nH]n1	RGS4 act -7.8 (no result: Cl transport mod)
Cc1cc(/C=C2/C(=N)N3C(=NC2=O)SN=C3S(C)(=O)=O)c(C)n1-c1ccccc1F	MrgX1 PAM 11
COc1cc(N=c2ssnc2Cl)c(OC)cc1Cl	MrgX1 agonist 40.2
S=C(Nc1ccccc1)Nc1ccc(Cl)cc1Cl	none
Cc1ccc(C)c(NC(=O)CCC(=O)NN=C2CCCC2)c1	none (no result: Cl transport mod)
CC(C)(C)C(=O)NC(=S)NNC(=O)c1ccc(-c2ccccc2)cc1	Cl transport mod 87, RGS4 act -7.5, MrgX1 agonist 179
CCCCCCc1cc2cc(C(=O)NC)c(=N)oc2cc1O	none

Assay outcomes from PubChem.
